{"source": "ChEMBL document CHEMBL5053483", "about": "“Structure-Activity Relationship Study of Dexrazoxane Analogues Reveals ICRF-193 as the Most Potent Bisdioxopiperazine against Anthracycline Toxicity to Cardiomyocytes Due to Its Strong Topoisomerase IIβ Interactions” (J Med Chem, 2021)", "key": {"[1]": {"system": "Neonatal ventricular cardiomyocytes", "assay": "(§1) Cardioprotective activity against DAU-induced cardiotoxicity in Wistar rat neonatal ventricular cardiomyocytes preincubated for 3 hrs followed by DAU addition for 3 hrs and further incubated for 48 hrs in drug free medium by LDH assay", "type": "functional, tissue-based", "conditions": "time 6.0 hrs", "in_short": "(§2)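 Neonatal rat ventricular cardiomyocytes from collagenase II digests, preplated 2 h, 400 000 cells/well. Kept in serum- and pyruvate-free DMEM/F12. Cells pretreated 3 h with compound (10–100 μM), then co-incubated 3 h with 1.2 μM daunorubicin or without it. After 48 h in drug-free medium, LDH released to the medium was measured at 340 nm as percent of total LDH; four experiments.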"}, "HL-60 [2]": {"system": "HL-60", "assay": "Antiproliferative activity against human HL-60 cells at 100 uM after 72 hrs by XTT assay", "type": "functional, cell-based", "in_short": "(§3)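 HL-60 (ATCC) grown in RPMI-1640 with 10% FBS and antibiotics at 37 °C, 5% CO2. Seeded at 10 000 cells/well, exposed to compound for 72 h. XTT/PMS (1 mg/mL XTT, 50 μM PMS in PBS) added, absorbance read at 450 nm after 4 h. Results as percent of DMSO control; four independent experiments.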"}, "HL-60 [3]": {"system": "HL-60", "assay": "Antiproliferative activity against human HL-60 cells assessed as increase in daunorubicin activity at 100 uM after 72 hrs in presence of 15 nM of daunorubicin by XTT assay"}, "HL-60 [4]": {"system": "HL-60", "assay": "Antiproliferative activity against human HL-60 cells after 72 hrs by XTT assay", "type": "functional, cell-based", "conditions": "HL-60, 72 h", "in_short": "as §3"}, "[5]": {"assay": "Cytotoxicity against Wistar rat neonatal ventricular cardiomyocytes at 1.2 uM by LDH assay", "type": "tissue-based", "in_short": "as §2"}, "[6]": {"target": "DNA topoisomerase 2-alpha (Homo sapiens, UniProt P11388)", "sequence (P11388 whole entry)": "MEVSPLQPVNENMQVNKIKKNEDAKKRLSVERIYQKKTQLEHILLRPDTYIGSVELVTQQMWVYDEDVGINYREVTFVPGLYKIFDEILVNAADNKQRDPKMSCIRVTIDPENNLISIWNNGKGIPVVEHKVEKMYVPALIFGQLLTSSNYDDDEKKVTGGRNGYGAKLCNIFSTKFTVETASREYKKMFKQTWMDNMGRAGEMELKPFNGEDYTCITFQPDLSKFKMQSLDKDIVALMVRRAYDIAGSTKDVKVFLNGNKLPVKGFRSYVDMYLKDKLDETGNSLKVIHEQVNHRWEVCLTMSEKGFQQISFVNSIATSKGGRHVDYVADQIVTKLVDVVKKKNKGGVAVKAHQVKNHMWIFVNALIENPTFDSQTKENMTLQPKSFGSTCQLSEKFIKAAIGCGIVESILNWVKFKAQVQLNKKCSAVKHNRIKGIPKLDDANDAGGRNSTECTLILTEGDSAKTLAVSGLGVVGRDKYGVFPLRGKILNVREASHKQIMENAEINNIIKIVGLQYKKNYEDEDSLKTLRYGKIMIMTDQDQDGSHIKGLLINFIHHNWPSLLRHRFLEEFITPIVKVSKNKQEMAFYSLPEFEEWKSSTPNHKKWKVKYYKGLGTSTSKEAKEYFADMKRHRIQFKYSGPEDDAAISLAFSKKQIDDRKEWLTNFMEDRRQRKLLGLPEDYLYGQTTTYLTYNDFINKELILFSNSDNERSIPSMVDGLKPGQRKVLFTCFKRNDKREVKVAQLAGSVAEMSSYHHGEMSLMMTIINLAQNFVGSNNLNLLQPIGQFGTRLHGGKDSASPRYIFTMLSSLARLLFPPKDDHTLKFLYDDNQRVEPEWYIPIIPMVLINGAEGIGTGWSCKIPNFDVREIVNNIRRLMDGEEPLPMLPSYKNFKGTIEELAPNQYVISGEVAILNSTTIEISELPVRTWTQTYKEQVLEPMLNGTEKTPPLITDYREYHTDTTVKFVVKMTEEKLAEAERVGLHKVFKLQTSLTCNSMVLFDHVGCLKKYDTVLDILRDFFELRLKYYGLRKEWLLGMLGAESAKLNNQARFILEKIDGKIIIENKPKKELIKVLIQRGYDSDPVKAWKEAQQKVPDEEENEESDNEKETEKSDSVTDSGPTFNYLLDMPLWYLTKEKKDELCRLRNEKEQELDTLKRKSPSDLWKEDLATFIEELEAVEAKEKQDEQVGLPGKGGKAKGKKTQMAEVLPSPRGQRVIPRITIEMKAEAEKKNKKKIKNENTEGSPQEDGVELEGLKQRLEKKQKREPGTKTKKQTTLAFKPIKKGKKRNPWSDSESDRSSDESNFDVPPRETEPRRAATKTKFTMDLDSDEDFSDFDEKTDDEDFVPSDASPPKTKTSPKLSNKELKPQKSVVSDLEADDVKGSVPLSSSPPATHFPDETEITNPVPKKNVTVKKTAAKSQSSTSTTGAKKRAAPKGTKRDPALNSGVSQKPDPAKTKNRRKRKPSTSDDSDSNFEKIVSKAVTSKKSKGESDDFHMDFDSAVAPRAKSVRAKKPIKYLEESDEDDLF", "assay": "Inhibition of human TOP2A assessed as reduction in […] using kDNA as substrate incubated for 30 min", "in_short": "(§4)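 Recombinant human TOP2A or TOP2B incubated with kDNA for 30 min at 37 °C. Buffer: 55 mM Tris-HCl pH 7.5, 135 mM NaCl, 10 mM MgCl2, 5 mM DTT, 0.1 mM EDTA, 3 mM ATP, 100 μg/mL BSA, 1% final DMSO. Compounds tested at 1–1000 μM. Products resolved on 1% agarose, SYBR Safe stained. Signal normalized to the untreated control on the same gel; three measurements.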"}, "DNA topoisomerase 2-beta": {"target": "DNA topoisomerase 2-beta (Homo sapiens, UniProt Q02880)", "sequence (Q02880 whole entry)": "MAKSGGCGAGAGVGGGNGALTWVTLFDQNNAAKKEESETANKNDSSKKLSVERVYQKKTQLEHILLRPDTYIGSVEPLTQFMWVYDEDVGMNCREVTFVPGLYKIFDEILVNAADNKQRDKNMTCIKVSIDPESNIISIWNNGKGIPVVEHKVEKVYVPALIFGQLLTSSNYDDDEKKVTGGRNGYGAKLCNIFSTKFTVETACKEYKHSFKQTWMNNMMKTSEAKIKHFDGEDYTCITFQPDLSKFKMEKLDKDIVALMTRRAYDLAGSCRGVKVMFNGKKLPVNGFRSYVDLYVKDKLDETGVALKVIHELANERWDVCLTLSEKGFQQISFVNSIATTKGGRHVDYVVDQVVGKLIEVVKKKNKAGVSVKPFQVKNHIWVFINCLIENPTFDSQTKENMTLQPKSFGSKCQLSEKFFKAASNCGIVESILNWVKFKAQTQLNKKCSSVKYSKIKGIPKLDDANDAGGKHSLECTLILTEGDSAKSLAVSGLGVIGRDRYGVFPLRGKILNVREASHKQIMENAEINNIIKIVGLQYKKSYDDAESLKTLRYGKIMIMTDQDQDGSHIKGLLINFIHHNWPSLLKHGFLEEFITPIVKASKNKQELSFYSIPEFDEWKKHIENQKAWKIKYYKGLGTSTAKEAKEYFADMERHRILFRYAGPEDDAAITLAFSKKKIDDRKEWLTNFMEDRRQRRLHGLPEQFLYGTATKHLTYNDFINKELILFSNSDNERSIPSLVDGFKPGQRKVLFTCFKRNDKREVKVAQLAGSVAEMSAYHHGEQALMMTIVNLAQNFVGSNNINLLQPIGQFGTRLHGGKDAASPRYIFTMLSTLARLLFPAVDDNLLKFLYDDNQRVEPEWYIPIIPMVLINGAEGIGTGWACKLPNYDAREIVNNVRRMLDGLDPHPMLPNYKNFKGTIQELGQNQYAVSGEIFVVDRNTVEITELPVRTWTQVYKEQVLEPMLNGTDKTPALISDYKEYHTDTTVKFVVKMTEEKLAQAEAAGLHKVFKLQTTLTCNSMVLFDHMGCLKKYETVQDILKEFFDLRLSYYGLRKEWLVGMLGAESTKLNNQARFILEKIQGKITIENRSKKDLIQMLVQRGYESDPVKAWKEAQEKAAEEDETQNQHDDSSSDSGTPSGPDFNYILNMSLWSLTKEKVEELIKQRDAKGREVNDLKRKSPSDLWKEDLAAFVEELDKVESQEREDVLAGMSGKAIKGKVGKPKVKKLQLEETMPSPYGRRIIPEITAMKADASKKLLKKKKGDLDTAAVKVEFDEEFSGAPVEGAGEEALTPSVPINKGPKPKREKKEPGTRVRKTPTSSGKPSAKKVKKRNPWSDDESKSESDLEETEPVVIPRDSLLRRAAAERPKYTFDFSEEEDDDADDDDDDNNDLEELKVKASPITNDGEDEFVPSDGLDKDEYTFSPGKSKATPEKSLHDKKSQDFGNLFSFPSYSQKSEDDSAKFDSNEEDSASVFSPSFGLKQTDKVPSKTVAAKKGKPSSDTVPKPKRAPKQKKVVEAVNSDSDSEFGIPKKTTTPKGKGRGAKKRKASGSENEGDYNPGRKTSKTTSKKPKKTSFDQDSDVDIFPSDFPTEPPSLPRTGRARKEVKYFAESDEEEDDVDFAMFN", "assay": "Inhibition of human TOP2B assessed as reduction in […] using kDNA as substrate incubated for 30 min", "in_short": "as §4"}, "[7]": {"assay": "Metal chelating activity assessed as displacement of Fe3+ from DAU-Fe3+ complex measured for 10 mins by spectrophotometric method", "in_short": "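DAU–Fe3+ complex (3:1) placed in 50 mM Tris/150 mM KCl, pH 7.4, room temperature, at 45 μM DAU and 15 μM Fe3+ final. After 3 min of equilibration, compound (100 μM) was added, with EDTA or SIH as reference chelators. Absorbance at 600 nm followed for 10 min, and the endpoint absorbance was compared.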"}, "[8]": {"assay": "as §1", "type": "functional, tissue-based", "in_short": "as §2"}}, "note": "pEC50, pIC50: −log10 of the molar value. The source made the active and inactive calls. The rule behind the calls is not given here.", "data": [{"smiles": "CC(C)(CN1CC(=O)NC(=O)C1)N1CC(=O)NC(=O)C1", "values": [{"measurement": "Activity", "setting": "[1]", "result": "inactive"}]}, {"smiles": "CN(CCN(C)C1CC(=O)NC1=O)C1CC(=O)NC1=O", "note": "(stereo unspecified)", "values": [{"measurement": "Activity", "setting": "HL-60 [2]", "result": "Active"}, {"measurement": "Activity", "setting": "HL-60 [3]", "result": "Active"}]}, {"smiles": "O=C1CN(CC(O)CN2CC(=O)NC(=O)C2)CC(=O)N1", "values": [{"measurement": "Activity", "setting": "HL-60 [2]", "result": "Active"}]}, {"smiles": "COc1cccc2c1C(=O)c1c(O)c3c(c(O)c1C2=O)C[C@@](O)(C(C)=O)C[C@@H]3O[C@H]1C[C@H](N)[C@H](O)[C@H](C)O1", "note": "[DAUNORUBICIN]", "values": [{"measurement": "pIC50", "setting": "HL-60 [4]", "result": 7.82}, {"measurement": "Activity", "setting": "[5]", "result": 40, "unit": "%"}]}, {"smiles": "C[C@@H](CN1CC(=O)NC(=O)C1)N1CC(=O)NC(=O)C1", "note": "[DEXRAZOXANE]", "values": [{"measurement": "pIC50", "setting": "[6]", "result": 4.40}, {"measurement": "pIC50", "setting": "DNA topoisomerase 2-beta", "result": 4.30}, {"measurement": "Activity", "setting": "[7]", "result": 77, "unit": "%"}, {"measurement": "pEC50", "setting": "[8]", "result": 4.00}, {"measurement": "pIC50", "setting": "HL-60 [4]", "result": 4.74}]}]}
